Source: PubChem (several laboratories)
LMPTP block: LMPTP phosphatase inhibitors, primary screen, biochemical, fluorescence intensity, uHTS. Low molecular weight phosphotyrosine protein phosphatase (Homo sapiens), P24666. recombinant LMPTP-A, OMFP fluorogenic substrate. inhibition, % at 20 µM. 0.22% of 360,000 active;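 active = compounds that cut the enzyme signal by at least half of the control window in the single-dose screen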;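 note: plate controls were DMSO wells with enzyme plus substrate for no effect and substrate without enzyme for full effect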
Target sequence (P24666 whole entry, looked up): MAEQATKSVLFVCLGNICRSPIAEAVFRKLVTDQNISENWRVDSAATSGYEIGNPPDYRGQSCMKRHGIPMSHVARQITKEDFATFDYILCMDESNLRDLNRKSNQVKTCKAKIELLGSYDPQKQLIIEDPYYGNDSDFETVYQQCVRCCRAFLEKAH
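Assay system: LMPTP-A enzyme. Input: 0.625 nM LMPTP-A final. Probe or stimulus: 400 µM OMFP. Compound dosing: single 20 µM dose. Schedule: 50 min dark incubation at room temperature. Detection: fluorescence intensity of OMFP turnover product. Read-out: percent inhibition versus substrate-only and uninhibited controls. Benchmarks: no-enzyme low control, uninhibited high control.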
DNMT1 block: human DNMT1 methyltransferase inhibitors, primary screen, biochemical, molecular beacon, fluorescence, HinP1I cleavage, uHTS; inhibition (reported as % activation of signal), % at 10 µM; 0.83% of 360,000 active; in the data active = inhibition above about 50%
STEP block: STEP phosphatase inhibitors, primary screen, biochemical, fluorescence intensity, uHTS | Tyrosine-protein phosphatase non-receptor type 5 (Homo sapiens), P54829 | inhibition, % at 20 µM | 0.25% of 360,000 active | recombinant STEP, OMFP fluorogenic substrate;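 active = inhibition at 20 µM, scaled per plate between control wells, above about 37%, limit read from the data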;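 note: 0% = DMSO with enzyme and substrate and 100% = substrate only without enzyme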
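Measure: Control-normalized % inhibition with plate pattern correction | Test system: STEP phosphatase, cell-free reaction | Medium: pH 6.0 Bis-Tris with DTT and Tween 20 | Technique: Fluorescence, 480/540 nm | Times: Reaction 20 min, ambient temperature | Doses: Single compound dose of 20 µM, 1% DMSO final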
SUMO1-SIM PPI: modulators of SUMO1 protein-protein interactions, primary screen, biochemical, uHTS; inhibition, % at 20 µM; 0.33% of 360,000 active; SUMO1 binding to a labelled peptide, TR-FRET, 1 h; Small ubiquitin-related modifier 1 (Homo sapiens), P63165; in the data active = inhibition above about 37%
Target sequence (P63165 whole entry, looked up): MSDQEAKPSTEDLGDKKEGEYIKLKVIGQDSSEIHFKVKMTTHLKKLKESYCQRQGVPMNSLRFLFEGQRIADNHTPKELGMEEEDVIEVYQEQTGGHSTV
Scp-1 inhibitor: Scp-1 phosphatase inhibitors, primary screen, biochemical, colorimetric, uHTS | Carboxy-terminal domain RNA polymerase II polypeptide A small phosphatase 1 (Homo … | 0.88% of 340,000 active | inhibition, % at 20 µM | AID 493091, 2011 | Recombinant Scp1, phosphopeptide, malachite green phosphate absorbance;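 active = inhibition above about 50% at 20 µM, limit read from the data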;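 note: plate controls were DMSO wells with enzyme for no effect and wells lacking enzyme for full effect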
Target sequence (Q9GZU7 76-261 limits assumed): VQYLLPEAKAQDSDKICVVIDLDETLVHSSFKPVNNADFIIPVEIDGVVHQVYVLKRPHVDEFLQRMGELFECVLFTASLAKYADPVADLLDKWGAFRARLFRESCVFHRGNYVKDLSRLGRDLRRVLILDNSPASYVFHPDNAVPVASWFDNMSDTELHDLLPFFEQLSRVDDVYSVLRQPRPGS
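Test system – truncated SCP-1 phosphatase (76-261aa) · Reagent – Phosphorylated 17-residue peptide substrate · Incubation – 45 min room-temperature reaction, 5 min colour, 30 min stabiliser · Detection – colorimetric phosphate reagent with accelerator and stabiliser, absorbance at 630 nm · Measure – % inhibition at 20 µM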
GRK2 inh: compounds blocking aptamer binding on GRK2 – biochemical, human GRK2, bead flow cytometry, HTS, primary screen | Beta-adrenergic receptor kinase 1 (Homo sapiens), P25098 | FAM-aptamer displacement from GRK2 | inhibition of aptamer binding, % at 10 µM | 0.59% of 330,000 active | AID 488847, 2010;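 active = inhibition of aptamer binding above 40%, roughly 3 SD of noise, on plates passing a quality check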;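 note: median bead fluorescence of bound FAM aptamer so fluorescent compounds give negative values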
DNMT1 confirm: DNMT1 methyltransferase inhibitor retest, confirmation, biochemical, molecular beacon, fluorescence, single concentration | shares compounds with DNMT1 block | DNMT1 molecular beacon HinP1I cleavage | inhibition, % at 10 µM | 8% of 2,300 active | AID 602385, 2012;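 active = average inhibition of at least 30% in the single-concentration confirmation test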
Beacon interf: shows spectral interference in the DNMT1 beacon assay; shares compounds with DNMT1 block; DNMT1 molecular beacon spectral interference counterscreen, fluorescence 485/520; activation (fluorescence interference), % at 10 µM; 1% of 2,300 active;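 active = activation of at least 30% at 10 µM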;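 note: DNMT1 catalytic domain with a HinP1I cleavage step and a FAM/dabcyl DNA beacon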
Starred values were filed as active, the others as inactive; / = not tested or not shown. The list is not random: actives were taken first. Their share in the collection is about 2.1%.

SMILES	LMPTP block	DNMT1 block	STEP block	SUMO1-SIM PPI	Scp-1 inhibitor	GRK2 inh	DNMT1 confirm	Beacon interf
CN(C(=O)c1ccco1)c1nc2c(s1)CCCC2	1	6	-1	1	10	0	/	/
CC(C)Cc1nnc(NC(=O)Cc2cccs2)s1	6	63*	10	1	19	2	20	-3
CCC(=O)Nc1c(C#N)c2nc3ccccc3nc2n1C1CCCCC1	2	94*	3	72*	28	0	2	-1
O=[N+]([O-])c1cccc(/C=C/c2nc(C=Nc3ccc4ccccc4c3)c(O)o2)c1	9	53*	-1	0	1	0	0	-4
O=C(NCc1ccccc1Cl)C1CCN(C(=O)c2ccc(F)cc2)CC1	-1	1	-2	2	/	/	/	/
CCC(=O)N1N=C(c2cccs2)CC1c1ccc(OC)cc1 (stereo not drawn)	0	0	0	-13	-8	2	/	/
O=C(NCC(=O)N1CCN(c2ccccc2)CC1)c1cccs1	1	0	-2	6	-2	14	/	/
CC(C)c1csc(CN2CCCC(CNC(=O)c3cccc4ccccc34)C2)n1 (stereo not drawn)	0	1	0	-5	5	0	/	/
CCCn1cnnc1CNC(=O)C1CCC(=O)N(CCc2ccc(OC)cc2)C1 (stereo not drawn)	-1	5	1	-2	-6	0	/	/
COc1cccc(=O)c2c(C)n(CC(=O)c3ccccc3)c(C)c12	18	63*	4	5	18	3	0	1
C=CCSC1=N/C(=C\C=C\c2ccco2)C(=O)S1	36	97*	4	21	53*	21	3	-2
CCCCCC(=O)Nc1ccc(S(=O)(=O)Nc2cc(OC)nc(OC)n2)cc1	0	-1	2	0	-6	0	/	/
Cc1cc(C(=O)Nc2cc(C)on2)on1	0	81*	-4	8	-1	0	6	1
C=C(C)[C@@H]1CCC2(C(=O)O)CC[C@]3(C)[C@H](CC[C@@H]4[C@@]5(C)CCC(=O)C(C)(C)[C@@H]5CC[C@]43C)[C@@H]12 (stereo partly drawn)	2	55*	1	2	4	1	1	-8
C=CCN1C(=O)/C(=C2/Sc3ccc(OC)cc3N2C)SC1=NCc1ccccc1	0	4	1	-13	-3	2	/	/
Cc1cc(C)c2cc(C#N)c(SCC(=O)Nc3cc(C)on3)nc2c1	6	-1	2	-41	-30	3	/	/
CCCCCn1c(N)c(-c2nc3ccccc3o2)c2c([N+](=O)[O-])nn(CC)c(=O)c21	56*	95*	38	11	102*	0	2	1
COc1ccccc1CCNC(=O)c1cc(-c2ccncc2)nc2ccc(Br)cc12	14	50*	9	-10	12	/	1	-1
Nc1c(N(CCC2=CCCCC2)C(=O)COc2ccc(F)cc2Cl)c(=O)[nH]c(=O)n1Cc1ccccc1	-2	54*	3	2	-10	/	2	2
